Data set [1] has as its system dopamine-β-hydroxylase (DβH). As to conditions: cited from earlier work.
For data set [2] the following is noted: first- and second-generation DβH inhibitors; cited from earlier work.
The format of data set [3] is in vivo, human. As to conditions: for AUClast test/reference geometric means ratio (GMR) / AUC∞ test/reference geometric means ratio (GMR) / Cmax test/reference geometric means ratio (GMR): fed (test) vs fasting (reference), n = 12.
A short description of data set [4]: Tolerability in the food-effect study. Format: in vivo, human. A digest of the protocol: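 Randomized two-period crossover in 12 healthy men (18–45 y, BMI 19–28 kg/m2). Each received a single 200 mg oral dose (four 50 mg capsules, 240 mL water) after a high-fat, high-calorie breakfast or a 10 h fast; washout ≥14 days; confined until 72 h post-dose. Adverse events monitored throughout, recording onset, offset, severity, relatedness, action and outcome. Vital signs, physical examination, hematology and biochemistry at each admission.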

The subject of another data set is dogs. As to conditions: cited from earlier work.
The subject of the next data set is Cynomolgus monkeys. As to conditions: cited from earlier work.
The next data set deals with rats. Conditions: cited from earlier work.
A further data set has as its system mice. Conditions: cited from earlier work.
In data set [5] the test system is spontaneously hypertensive rats. As to conditions: cited from earlier work.
In data set [6] the test system is normotensive Wistar-Kyotos rats. As to conditions: cited from earlier work.
Data set [7] relates to male cardiomyopathic hamsters (Bio TO-2 dilated strain). As to conditions: male cardiomyopathic hamsters (Bio TO-2 dilated strain) with advanced congestive heart failure; cited from earlier work.
In data set [8] the test system is dopamine or noradrenaline levels in the brain. Conditions: in contrast to peripheral tissues; cited from earlier work.
The conditions of data set [9]: 200 mg single dose, fasting condition; cited from earlier work.
The conditions of data set [10]: cited from earlier work; for Increase of the extent of systemic exposure with dose / Linearity of pharmacokinetics: once-daily 25-600 mg for 10 days.
The conditions of data set [11]: cited from earlier work.
For data set [12] the following is noted: cited from earlier work. This is another data set of the same source.
For data set [13] the following is noted: rat; cited from earlier work.
For data set [14], the system named is dopamine-β-hydroxylase (DβH). As to conditions: cited from earlier work. The source holds these as a separate data set.
[15] abbreviates: first- and second-generation DβH inhibitors.
Where [16] appears, read: 90% CI of GMR against the acceptance interval (80, 125).

Entries after “also recorded” stand apart in the source; their conditions may differ. Like-named read-outs stand apart in the source and are kept apart here.

For `CCN(CC)C(=S)S` [diethyldithiocarbamate], in data set [1] (setting [15]), the “Potency as DβH inhibitor” value is given as “low potency” and the “Selectivity for DβH” value is “poor selectivity”. Also, the Side effects entry in data set [2] is given as “toxic side effects”.

Regarding `Cl.NCCc1c[nH]c(=S)n1[C@H]1COc2c(F)cc(F)cc2C1` [etamicastat, (R)-5-(2-aminoethyl)-1-(6,8-difluorochroman-3-yl)-1,3-dihydroimidazole-2-thione hydrochloride], in data set [3] (setting [16]), the “Bioequivalence fed vs fasting for Cmax” value is reported as “did not fit the claim of bioequivalence; also recorded: does not fit the claim of bioequivalence”; the “Bioequivalence fed vs fasting for extent of exposure (AUClast and AUC∞)” value is reported as “fulfilled the claim of bioequivalence; also recorded: remained within the acceptance interval; also recorded: remained unchanged”. Further, in data set [3] (single oral etamicastat 200 mg), the “AUClast test/reference geometric means ratio (GMR)” value worked out at 93.59%, the “AUC∞ test/reference geometric means ratio (GMR)” value stood at 96.47% and the “Cmax test/reference geometric means ratio (GMR)” value came out at 72.27%. The “Effect of food on tmax” value in [3] (fed vs fasting, Wilcoxon signed rank test) is recorded as “prolonged; also recorded: significantly delayed; also recorded: significantly increased”. Also, in data set [3] (fed vs fasting, single oral etamicastat 200 mg), the “Decrease of Cmax as a result of food intake” value amounted to 28%. Also, in [4] (both periods), the “Intensity of TEAEs” value was “mild to moderate” and the “Serious adverse events or discontinuations due to adverse events” value is “no serious adverse events or discontinuations due to adverse events”. For the same compound, the “Total number of treatment-emergent adverse events” value in data set [4] (both periods, single oral etamicastat 200 mg) is “six”. Further, the “Abnormalities in vital signs, ECG or laboratory safety tests” value in [4] (during the study) is recorded as “no clinically significant abnormality; also recorded: No clinically relevant abnormalities”. The “Number of TEAEs” value in data set [4] (fed period (abdominal pain, asthenia, headache, intercostal pain)) is given as “four”. Also, in data set [4] (of 12 subjects, single oral etamicastat 200 mg, both periods), the “Proportion of subjects reporting treatment-emergent adverse events” value came out at 33.3%. For the same compound, the Overall tolerability entry in data set [4] (single oral 200 mg, fasting and fed periods, healthy male subjects) is recorded as “well tolerated”. Further, the “No observed adverse effect level” value in the data set on dogs is 5 mg/kg/day. For the same compound, the “No observed adverse effect level” value with Cynomolgus monkeys is 20 mg/kg/day. Further, in the data set on rats, the “No observed adverse effect level” value is given as 30 mg/kg/day. Also, in the data set with mice, the “No observed adverse effect level” value was 30 mg/kg/day. For the same compound, in data set [5], the Heart rate entry is “did not affect”; the “Systolic and diastolic blood pressure” value is on record as “reduced”. Also, the Heart rate result in data set [6] (Wistar-Kyotos rats) is recorded as “did not affect”. The “Systolic and diastolic blood pressure” value in data set [6] (normotensive Wistar-Kyotos rats) is “no changes”. In addition, the Survival rates entry in [7] was “increased survival rates”. Further, the “Effect on dopamine or noradrenaline levels in the brain” value in data set [8] is on record as “does not affect”. In data set [9], the “AUClast, arithmetic mean” value is 2026 ng·h/mL; the “AUC∞, arithmetic mean” value is 2230 ng·h/mL; the “Cmax, arithmetic mean” value is on record as 202 ng/mL; the “t1/2, arithmetic mean” value was 19.8 h. Further, in data set [10], the “Increase of the extent of systemic exposure with dose” value is recorded as “approximately dose-proportional” and the Linearity of pharmacokinetics entry was “linear pharmacokinetics”. In data set [10] (once-daily dosing), the “Etamicastat dose recovered in urine in the form of etamicastat and BIA 5-961” value is listed as “Approximately 40%”; the “Time to attain steady-state plasma concentrations” value is reported as “up to 9 days”. In addition, the Tolerability result in data set [10] (orally, doses up to 600mg once daily for 10 days, male healthy volunteers) is reported as “appears to be well tolerated”. Also, the “Effect of NAT1 phenotype on pharmacokinetics” value in data set [11] is recorded as “no relevant effect”.

Consider `CCCCc1ccc(C(=O)O)nc1` [fusaric acid], for which, in data set [1] (setting [15]), the “Potency as DβH inhibitor” value was “low potency” and the “Selectivity for DβH” value is listed as “poor selectivity”. Also, in [2], the Side effects entry is recorded as “toxic side effects”.

In the case of `NCc1c[nH]c(=S)n1[C@H]1CCc2c(F)cc(F)cc2C1` [nepicastat], the “Potency as DβH inhibitor” value in [1] (third-generation DβH inhibitor, compared with first and second generation) was “much greater potency”. Also, in data set [12], the “Crossing of the blood-brain barrier” value is given as “cross the blood-brain barrier”.

Take `CC(=O)NCCc1c[nH]c(=S)n1[C@H]1COc2c(F)cc(F)cc2C1` [BIA 5-961]: in data set [3] (etamicastat 200 mg administered in the presence of food vs fasting), the “Effect of food on AUC∞, AUClast and Cmax (systemic exposure) of the metabolite” value is “significant decrease; also recorded: decreased”. Moreover, in data set [3] (single oral etamicastat 200 mg), the “AUClast test/reference geometric means ratio (GMR)” value worked out at 79.41%, the “AUC∞ test/reference geometric means ratio (GMR)” value was 83.47% and the “Cmax test/reference geometric means ratio (GMR)” value is listed as 62.42%. For the same compound, in data set [10], the “Increase of the extent of systemic exposure with dose” value is on record as “approximately dose-proportional” and the Linearity of pharmacokinetics entry is recorded as “linear pharmacokinetics”. Besides, in [11], the “AUC in NAT2 rapid acetylators compared with poor acetylators” value is reported as “markedly higher”. Also, the “Occurrence as metabolite of etamicastat” value in data set [13] is on record as “major metabolic pathway”. Moreover, the “Activity of the metabolite” value in data set [14] is “inactive”.

Take `CCN(CC)C(=S)SSC(=S)N(CC)CC` [disulfiram]: in [1] (setting [15]), the “Potency as DβH inhibitor” value is reported as “low potency” and the “Selectivity for DβH” value is listed as “poor selectivity”. Moreover, in data set [2], the Side effects result was “toxic side effects”.

These data come from PMC3585837 (Drugs in R&D, 2012).
